Published values gathered from unrelated publications.
Medium: plasma

Compound | species | route | dose | notes | AUC(0-inf)
COc1cc(-c2cc(C(C)=O)n3ccccc23)c(OC)cc1Cn1ccnc1 | male Sprague-Dawley rat | oral | 5 mg/kg |  | 2160 ng·h/mL
C[C@H]1Oc2cc(cnc2N)-c2c(nn(C)c2C#N)CN(C)C(=O)c2ccc(F)cc21 | male Sprague-Dawley rat | oral | 10 mg/kg | single dose | 3840 ng·h/mL
Cc1nc(Nc2ncc(C(=O)Nc3c(C)cccc3Cl)s2)cc(N2CC[C@H](O)C2)n1 | male Sprague-Dawley rat | oral | 5 mg/kg | single dose | 2.71 µM·h
CC[C@H](C)[C@H](NC(=O)[C@@H]1CCCN1C(=O)CNC(=O)[C@H](Cc1ccccc1)NC(=O)[C@H](CC(N)=O)NC(=O)[C@H](CC(N)=O)NC(=O)[C@H](CO)NC(=O)[C@H](CO)NC(=O)[C@H](Cc1c[nH]cn1)NC(=O)[C@H](CCCNC(=N)N)NC(=O)[C@H](CC(C)C)NC(=O)[C@H](Cc1ccccc1)NC(=O)[C@H](CCC(=O)O)NC(=O)[C@H](C)NC(=O)[C@H](CC(C)C)NC(=O)[C@H](CCCNC(=N)N)NC(=O)[C@H](CCC(N)=O)NC(=O)[C@@H](NC(=O)[C@H](C)NC(=O)[C@@H]1CSSC[C@H](NC(=O)[C@H](CCCCN)NC(=O)CC[C@H](NC(=O)CCCCCCCCCCCCCCCCCCC(=O)O)C(=O)O)C(=O)N[C@@H](CC(N)=O)C(=O)N[C@@H]([C@@H](C)O)C(=O)N[C@@H](C)C(=O)N[C@@H]([C@@H](C)O)C(=O)N1)[C@@H](C)O)C(=O)N[C@@H](CC(C)C)C(=O)N1CCC[C@H]1C(=O)N1CCC[C@H]1C(=O)N[C@H](C(=O)N[C@@H](CC(N)=O)C(=O)N[C@H](C(=O)NCC(=O)N[C@@H](CO)C(=O)N[C@@H](CC(N)=O)C(=O)N[C@H](C(=O)N1CCC[C@H]1C(N)=O)[C@@H](C)O)C(C)C)[C@@H](C)O | male Sprague-Dawley rat | subcutaneous | 30 nmol/kg | single dose | 5 µM·h
CONC(=O)c1cccc2c1cc(C)n2-c1nc2c(c(NCc3ccccc3)n1)CCCN2 | male Sprague-Dawley rat | intravenous | 1 mg/kg | single dose | 32.5 ng·h/mL
COc1ccc(N(Cc2csc(-c3ccccc3)n2)C(=O)CCCCCC(=O)NO)cc1 | female Sprague-Dawley rat | intravenous | 5 mg/kg |  | 30.7 ng·h/mL
COc1nc(-c2cccc(-c3ccccc3)c2C)ccc1CNCCNC(=O)CCCCCCCCCCC(=O)N1CCN(CCNC(=O)c2cc3c(=O)n4cccc(C)c4nc3n(CCc3cccs3)c2=N)CC1 | male Sprague-Dawley rat | intravenous | 2 mg/kg |  | 1640 ng·h/mL
Cn1c(=O)c2[nH]cnc2n(C)c1=O | male Sprague-Dawley rat | intravenous | 11.25 mg/kg |  | 32700 ng·h/mL
O=C1CCC(N2Cc3cc(C4CCN(Cc5ccccc5)CC4)ccc3C2=O)C(=O)N1 (stereo not shown) | male Sprague-Dawley rat | intravenous | 1 mg/kg |  | 325 ng·h/mL
CCOc1c([C@H](C)n2nc(C)c3c(N)ncnc32)cc(Cl)c(F)c1[C@@H]1CNC(=O)C1 | male Sprague-Dawley rat | oral | 2 mg/kg | single dose | 4610 ng·h/mL
C[C@@]12C[C@@]3(O)O[C@@H](O1)[C@]1(COC(=O)c4ccccc4)[C@H]3C[C@@]12O[C@@H]1O[C@H](CO)[C@@H](O)[C@H](O)[C@H]1O | male Sprague-Dawley rat | oral | 80 mg/kg |  | 4.33 ng·h/mL
CC[C@@H]([C@H](C)O)n1ncn(-c2ccc(N3CCN(c4ccc(OC[C@@H]5CO[C@@](Cn6cncn6)(c6ccc(F)cc6F)C5)cc4)CC3)cc2)c1=O | Sprague-Dawley rat | oral | 40 mg/kg |  | 10200 ng·h/mL
CCCc1nc2c(C)cc(-c3nc4ccccc4n3C)cc2n1Cc1ccc(-c2ccccc2C(=O)O)cc1 | male Sprague-Dawley rat | oral | 8 mg/kg | single dose | 1950 ng·h/mL
